Assay results taken from ChEMBL document CHEMBL5385905, “Design, synthesis and characterisation of a novel type II B-RAF paradox breaker inhibitor” (Eur J Med Chem, 2023).
Calls of active or inactive are those of the source. The calls are words filed in the database; no cut-off is given here.

What was measured:
[1] = target: T1, Dual specificity mitogen-activated protein kinase kinase 5 (Homo sapiens) (UniProt Q13163); test: Inhibition of MEK5 (unknown origin) at 1 uM relative to control
T1 sequence (whole entry): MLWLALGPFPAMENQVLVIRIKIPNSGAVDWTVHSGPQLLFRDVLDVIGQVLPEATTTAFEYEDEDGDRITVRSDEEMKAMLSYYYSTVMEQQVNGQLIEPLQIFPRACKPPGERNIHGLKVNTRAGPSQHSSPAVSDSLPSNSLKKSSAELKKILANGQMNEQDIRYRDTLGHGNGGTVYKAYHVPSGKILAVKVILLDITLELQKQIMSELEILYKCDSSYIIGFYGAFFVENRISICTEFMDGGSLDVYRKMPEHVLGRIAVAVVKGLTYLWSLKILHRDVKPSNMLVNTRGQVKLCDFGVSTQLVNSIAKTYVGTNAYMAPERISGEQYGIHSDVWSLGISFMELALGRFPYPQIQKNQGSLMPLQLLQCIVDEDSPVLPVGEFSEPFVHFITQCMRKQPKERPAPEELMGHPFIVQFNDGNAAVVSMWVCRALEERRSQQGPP

[2] = target: Platelet-derived growth factor receptor beta (Homo sapiens) (UniProt P09619); test: Inhibition of PDGFRB (unknown origin) at 1 uM relative to control
Sequence of Platelet-derived growth factor receptor beta (Homo sapiens) (P09619 whole entry): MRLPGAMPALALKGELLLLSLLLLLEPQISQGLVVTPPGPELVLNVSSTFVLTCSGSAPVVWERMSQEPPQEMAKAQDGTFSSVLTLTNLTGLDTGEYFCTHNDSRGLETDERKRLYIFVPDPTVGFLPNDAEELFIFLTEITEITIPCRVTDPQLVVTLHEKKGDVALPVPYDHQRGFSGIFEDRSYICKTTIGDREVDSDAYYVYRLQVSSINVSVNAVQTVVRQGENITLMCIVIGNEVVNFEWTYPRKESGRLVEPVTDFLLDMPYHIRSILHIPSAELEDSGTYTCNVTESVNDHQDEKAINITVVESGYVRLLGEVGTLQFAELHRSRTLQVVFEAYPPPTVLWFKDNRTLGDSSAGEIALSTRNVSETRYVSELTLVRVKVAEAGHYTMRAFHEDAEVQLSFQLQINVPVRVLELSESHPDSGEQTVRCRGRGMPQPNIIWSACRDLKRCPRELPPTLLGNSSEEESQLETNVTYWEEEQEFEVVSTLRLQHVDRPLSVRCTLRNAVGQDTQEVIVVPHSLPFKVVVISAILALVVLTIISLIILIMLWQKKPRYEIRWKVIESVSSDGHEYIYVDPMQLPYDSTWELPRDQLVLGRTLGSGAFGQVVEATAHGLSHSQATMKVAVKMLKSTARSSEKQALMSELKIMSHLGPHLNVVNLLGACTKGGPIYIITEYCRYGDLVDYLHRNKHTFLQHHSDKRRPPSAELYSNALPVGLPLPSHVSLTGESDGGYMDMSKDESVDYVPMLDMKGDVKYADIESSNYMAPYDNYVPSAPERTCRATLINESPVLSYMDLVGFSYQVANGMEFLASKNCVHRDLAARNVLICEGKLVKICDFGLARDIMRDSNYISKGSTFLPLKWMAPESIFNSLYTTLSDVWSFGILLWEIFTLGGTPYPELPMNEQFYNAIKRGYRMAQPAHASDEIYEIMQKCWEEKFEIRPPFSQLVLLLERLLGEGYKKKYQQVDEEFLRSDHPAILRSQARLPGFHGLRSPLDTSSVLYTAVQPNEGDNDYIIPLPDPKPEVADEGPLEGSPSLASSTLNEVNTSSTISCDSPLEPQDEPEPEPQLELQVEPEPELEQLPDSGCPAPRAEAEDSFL

[3] = target: Dual specificity mitogen-activated protein kinase kinase 4 (Homo sapiens) (UniProt P45985); test: Inhibition of MEK4 (unknown origin) at 1 uM relative to control
[4] = target: Mast/stem cell growth factor receptor Kit (Homo sapiens) (UniProt P10721); test: Inhibition of KIT (unknown origin) at 1 uM relative to control
Sequence of Mast/stem cell growth factor receptor Kit (Homo sapiens) (P10721 whole entry): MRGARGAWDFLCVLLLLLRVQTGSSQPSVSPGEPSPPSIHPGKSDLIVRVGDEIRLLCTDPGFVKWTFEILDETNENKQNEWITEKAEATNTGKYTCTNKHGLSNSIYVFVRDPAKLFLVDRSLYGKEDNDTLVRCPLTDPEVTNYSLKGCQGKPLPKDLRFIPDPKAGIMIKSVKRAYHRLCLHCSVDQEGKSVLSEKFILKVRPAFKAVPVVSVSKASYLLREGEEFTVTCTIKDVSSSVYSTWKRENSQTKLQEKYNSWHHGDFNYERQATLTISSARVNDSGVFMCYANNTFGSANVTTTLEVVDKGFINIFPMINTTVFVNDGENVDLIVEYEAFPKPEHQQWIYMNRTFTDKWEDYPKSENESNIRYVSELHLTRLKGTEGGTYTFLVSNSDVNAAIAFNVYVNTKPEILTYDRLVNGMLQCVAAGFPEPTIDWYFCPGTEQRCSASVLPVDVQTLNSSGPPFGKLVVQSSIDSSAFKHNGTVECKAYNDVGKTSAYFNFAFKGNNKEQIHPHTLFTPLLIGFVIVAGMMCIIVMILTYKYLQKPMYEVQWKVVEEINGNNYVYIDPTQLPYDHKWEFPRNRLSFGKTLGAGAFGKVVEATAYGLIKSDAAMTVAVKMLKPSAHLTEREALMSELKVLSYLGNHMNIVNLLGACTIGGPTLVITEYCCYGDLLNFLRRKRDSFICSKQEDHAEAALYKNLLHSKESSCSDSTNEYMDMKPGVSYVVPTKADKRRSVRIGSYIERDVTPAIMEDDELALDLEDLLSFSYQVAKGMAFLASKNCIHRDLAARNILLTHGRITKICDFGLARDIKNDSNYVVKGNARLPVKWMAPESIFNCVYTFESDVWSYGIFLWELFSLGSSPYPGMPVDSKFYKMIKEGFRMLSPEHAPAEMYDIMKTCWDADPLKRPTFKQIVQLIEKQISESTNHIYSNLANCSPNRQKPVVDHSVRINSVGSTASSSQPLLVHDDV

[5] = target: Tyrosine-protein kinase Fgr (Homo sapiens) (UniProt P09769); test: Inhibition of FGR (unknown origin) at 1 uM relative to control
Sequence of Tyrosine-protein kinase Fgr (Homo sapiens) (P09769 2-529 limits assumed): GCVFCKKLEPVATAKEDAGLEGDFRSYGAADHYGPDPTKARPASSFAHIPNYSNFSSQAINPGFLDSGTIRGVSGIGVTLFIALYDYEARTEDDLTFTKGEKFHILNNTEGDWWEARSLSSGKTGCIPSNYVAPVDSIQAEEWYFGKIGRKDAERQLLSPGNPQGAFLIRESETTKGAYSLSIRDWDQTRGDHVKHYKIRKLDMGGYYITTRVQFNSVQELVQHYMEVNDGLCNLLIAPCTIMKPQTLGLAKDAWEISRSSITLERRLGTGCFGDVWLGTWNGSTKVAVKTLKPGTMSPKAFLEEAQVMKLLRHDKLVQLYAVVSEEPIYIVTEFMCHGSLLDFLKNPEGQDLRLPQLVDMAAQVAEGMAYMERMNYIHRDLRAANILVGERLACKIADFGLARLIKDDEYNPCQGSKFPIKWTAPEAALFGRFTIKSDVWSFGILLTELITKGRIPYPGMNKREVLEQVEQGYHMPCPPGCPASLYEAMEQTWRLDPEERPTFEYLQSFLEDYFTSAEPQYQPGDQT

[6] = target: RAF proto-oncogene serine/threonine-protein kinase (Homo sapiens) (UniProt P04049); test: Inhibition of RAF1 (unknown origin) at 1 uM relative to control
Sequence of RAF proto-oncogene serine/threonine-protein kinase (Homo sapiens) (P04049 whole entry): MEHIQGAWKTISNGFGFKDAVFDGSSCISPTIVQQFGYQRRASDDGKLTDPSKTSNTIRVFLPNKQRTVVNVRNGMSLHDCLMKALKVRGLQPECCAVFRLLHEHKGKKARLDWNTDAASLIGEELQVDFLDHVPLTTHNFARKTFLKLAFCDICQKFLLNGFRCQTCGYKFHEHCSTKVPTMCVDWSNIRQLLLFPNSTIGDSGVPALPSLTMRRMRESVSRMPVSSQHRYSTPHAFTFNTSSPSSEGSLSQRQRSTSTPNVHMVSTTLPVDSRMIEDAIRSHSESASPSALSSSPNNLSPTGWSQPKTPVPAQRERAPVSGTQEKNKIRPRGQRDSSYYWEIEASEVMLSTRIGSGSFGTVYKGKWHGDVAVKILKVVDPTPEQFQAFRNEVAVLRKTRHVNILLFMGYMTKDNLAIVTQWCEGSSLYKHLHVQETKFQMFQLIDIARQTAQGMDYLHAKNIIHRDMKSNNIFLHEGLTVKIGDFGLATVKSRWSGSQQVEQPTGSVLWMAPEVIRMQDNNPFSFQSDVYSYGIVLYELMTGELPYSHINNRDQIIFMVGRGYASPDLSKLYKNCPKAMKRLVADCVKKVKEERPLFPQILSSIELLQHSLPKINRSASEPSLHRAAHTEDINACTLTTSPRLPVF

[7] = test system: SW-620; test: Cytotoxicity against human SW620 cells incubated for 96 hrs by MTT assay; assay type: functional, cell-based
In short: (§1)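 SW620 (ATCC) seeded at 4000 cells/well and A375 (ATCC) at 1000 cells/well in 96-well format. Compounds added the next day at increasing concentrations. Exposure 96 h. Viability read by MTT method per Mosmann.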

[8] = test system: A-375; test: Cytotoxicity against human A-375 cells incubated for 96 hrs by MTT assay; assay type: functional, cell-based; conditions: A-375, 96 h; in short: as §1
[9] = test system: A-375; test: Cytotoxicity against human A-375 cells expressing B-RAF V600E mutant assessed as inhibition of cell proliferation incubated for 96 hrs by MTT assay; assay type: functional, cell-based; in short: as §1
[10] = test system: SW-620; test: Cytotoxicity against human SW620 cells expressing wild type B-RAF assessed as inhibition of cell proliferation incubated for 96 hrs by MTT assay; assay type: functional, cell-based; in short: as §1
[11] = test system: A-375; test: Inhibition of MAPK pathway in human A-375 cells expressing B-RAF V600E mutant assessed as downregulation of MEK phosphorylation incubated for 1 to 4 hrs by immunoblotting analysis; assay type: cell-based; conditions: time 1-4 hrs
In short: (§2)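 SW620 seeded at 750 000 and A375 at 300 000 cells/well in 6-well format, grown 48 h to 75% confluence. Treated with increasing compound concentrations for 1 or 4 h. Lysis in 10 mM Tris-HCl, 1% SDS, 20 mM Na3VO4. 10–25 µg protein run on SDS-PAGE, transferred to PVDF, probed for MEK, phospho-MEK, phospho-ERK, B-Raf and actin. Read by LI-COR Odyssey.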

[12] = test system: A-375; test: Inhibition of MAPK pathway in human A-375 cells expressing B-RAF V600E mutant assessed as downregulation of ERK phosphorylation incubated for 1 to 4 hrs by immunoblotting analysis; assay type: cell-based; conditions: time 1-4 hrs; in short: as §2
[13] = test system: SW620; test: Inhibition of MAPK pathway in human SW620 cells expressing wild type B-RAF assessed as downregulation of MEK phosphorylation incubated for 1 to 4 hrs by immunoblotting analysis; assay type: cell-based; conditions: time 1-4 hrs; in short: as §2
[14] = test system: SW620; test: Inhibition of MAPK pathway in human SW620 cells expressing wild type B-RAF assessed as downregulation of ERK phosphorylation incubated for 1 to 4 hrs by immunoblotting analysis; assay type: cell-based; conditions: time 1-4 hrs; in short: as §2
[15] = target: Serine/threonine-protein kinase B-raf (Homo sapiens, UniProt P15056); test: Inhibition of wild type B-RAF (unknown origin) expressed in Escherichia coli BL21 (DE3)
[16] = target: Serine/threonine-protein kinase B-raf (Homo sapiens, UniProt P15056, V600E); test: Inhibition of B-RAF V600E mutant (unknown origin) expressed in Escherichia coli BL21 (DE3)
[17] = target: Tyrosine-protein kinase ABL1 (Homo sapiens) (UniProt P00519); test: Inhibition of ABL1 (unknown origin) at 1 uM relative to control
[18] = target: Tyrosine-protein kinase Lck (Homo sapiens) (UniProt P06239); test: Inhibition of LCK (unknown origin) at 1 uM relative to control
Sequence of Tyrosine-protein kinase Lck (Homo sapiens) (P06239 2-509 limits assumed): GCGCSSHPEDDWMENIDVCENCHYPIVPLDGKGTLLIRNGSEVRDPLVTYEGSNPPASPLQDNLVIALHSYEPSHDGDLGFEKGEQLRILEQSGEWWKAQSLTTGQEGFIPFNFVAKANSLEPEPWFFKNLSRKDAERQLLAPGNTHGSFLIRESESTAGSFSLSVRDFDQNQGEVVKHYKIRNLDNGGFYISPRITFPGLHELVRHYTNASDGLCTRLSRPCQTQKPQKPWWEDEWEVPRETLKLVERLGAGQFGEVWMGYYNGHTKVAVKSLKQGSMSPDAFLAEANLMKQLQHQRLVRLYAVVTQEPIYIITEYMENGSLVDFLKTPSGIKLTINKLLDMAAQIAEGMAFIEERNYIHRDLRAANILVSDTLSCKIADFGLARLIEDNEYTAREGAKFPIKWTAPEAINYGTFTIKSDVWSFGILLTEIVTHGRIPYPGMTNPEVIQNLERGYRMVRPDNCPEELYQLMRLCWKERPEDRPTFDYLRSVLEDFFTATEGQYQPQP

[19] = target: Macrophage colony-stimulating factor 1 receptor (Homo sapiens) (UniProt P07333); test: Inhibition of CSF1R (unknown origin) at 1 uM relative to control
[20] = target: Mitogen-activated protein kinase 14 (Homo sapiens) (UniProt Q16539); test: Inhibition of p-38 alpha (unknown origin) at 1 uM relative to control
[21] = target: Mitogen-activated protein kinase 11 (Homo sapiens) (UniProt Q15759); test: Inhibition of p-38 beta (unknown origin) at 1 uM relative to control
[22] = target: Proto-oncogene tyrosine-protein kinase receptor Ret (Homo sapiens) (UniProt P07949); test: Inhibition of RET (unknown origin) at 1 uM relative to control
[23] = target: Tyrosine-protein kinase CSK (Homo sapiens) (UniProt P41240); test: Inhibition of CSK (unknown origin) at 1 uM relative to control
[24] = target: Vascular endothelial growth factor receptor 1 (Homo sapiens) (UniProt P17948); test: Inhibition of FLT1 (unknown origin) at 1 uM relative to control
[25] = target: Vascular endothelial growth factor receptor 3 (Homo sapiens) (UniProt P35916); test: Inhibition of FLT4 (unknown origin) at 1 uM relative to control
[26] = target: Tyrosine-protein kinase Blk (Homo sapiens) (UniProt P51451); test: Inhibition of BLK (unknown origin) at 1 uM relative to control
Sequence of Tyrosine-protein kinase Blk (Homo sapiens) (P51451 2-505 limits assumed): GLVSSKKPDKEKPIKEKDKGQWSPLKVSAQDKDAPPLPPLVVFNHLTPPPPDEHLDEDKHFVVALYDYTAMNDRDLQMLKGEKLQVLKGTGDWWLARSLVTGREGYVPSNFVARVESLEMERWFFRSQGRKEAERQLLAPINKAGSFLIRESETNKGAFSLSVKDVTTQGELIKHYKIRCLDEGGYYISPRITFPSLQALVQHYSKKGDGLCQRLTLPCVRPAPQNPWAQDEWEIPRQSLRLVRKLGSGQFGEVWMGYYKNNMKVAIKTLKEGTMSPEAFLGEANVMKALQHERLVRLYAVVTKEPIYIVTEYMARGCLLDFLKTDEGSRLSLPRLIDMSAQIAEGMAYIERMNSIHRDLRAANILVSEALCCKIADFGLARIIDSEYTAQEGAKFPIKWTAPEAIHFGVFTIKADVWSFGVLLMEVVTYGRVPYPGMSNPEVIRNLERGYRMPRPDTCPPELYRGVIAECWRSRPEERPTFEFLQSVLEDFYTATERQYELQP

[27] = target: Vascular endothelial growth factor receptor 2 (Homo sapiens) (UniProt P35968); test: Inhibition of VEGFR2 (unknown origin) at 1 uM relative to control
[28] = target: Platelet-derived growth factor receptor alpha (Homo sapiens) (UniProt P16234); test: Inhibition of PDGFRA (unknown origin) at 1 uM relative to control
[29] = target: Tyrosine-protein kinase Lyn (Homo sapiens) (UniProt P07948); test: Inhibition of LYN (unknown origin) at 1 uM relative to control
[30] = target: Tyrosine-protein kinase HCK (Homo sapiens) (UniProt P08631); test: Inhibition of HCK (unknown origin) at 1 uM relative to control
[31] = target: Proto-oncogene tyrosine-protein kinase Src (Homo sapiens) (UniProt P12931); test: Inhibition of SRC (unknown origin) at 1 uM relative to control
[32] = target: Tyrosine-protein kinase Yes (Homo sapiens) (UniProt P07947); test: Inhibition of YES (unknown origin) at 1 uM relative to control
Sequence of Tyrosine-protein kinase Yes (Homo sapiens) (P07947 2-543 limits assumed): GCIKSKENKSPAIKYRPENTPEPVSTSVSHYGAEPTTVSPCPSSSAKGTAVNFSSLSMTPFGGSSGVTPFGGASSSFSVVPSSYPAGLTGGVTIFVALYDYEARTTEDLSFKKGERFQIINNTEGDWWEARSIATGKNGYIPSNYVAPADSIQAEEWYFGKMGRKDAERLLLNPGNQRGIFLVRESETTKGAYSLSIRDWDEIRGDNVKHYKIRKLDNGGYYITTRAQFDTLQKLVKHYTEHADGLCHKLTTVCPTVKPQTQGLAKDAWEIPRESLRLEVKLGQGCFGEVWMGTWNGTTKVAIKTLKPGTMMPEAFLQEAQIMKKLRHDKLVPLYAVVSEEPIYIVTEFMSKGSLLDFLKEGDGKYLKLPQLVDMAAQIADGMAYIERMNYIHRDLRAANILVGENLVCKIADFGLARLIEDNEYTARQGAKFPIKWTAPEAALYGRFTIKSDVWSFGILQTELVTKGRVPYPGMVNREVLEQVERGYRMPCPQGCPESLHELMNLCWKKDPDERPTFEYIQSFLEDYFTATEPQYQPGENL

[33] = target: Tyrosine-protein kinase TXK (Homo sapiens) (UniProt P42681); test: Inhibition of TXK (unknown origin) at 1 uM relative to control
[34] = target: Tyrosine-protein kinase Fyn (Homo sapiens) (UniProt P06241); test: Inhibition of FYN (unknown origin) at 1 uM relative to control
[35] = target: Mitogen-activated protein kinase kinase kinase kinase 4 (Homo sapiens) (UniProt O95819); test: Inhibition of MAP4K4 (unknown origin) at 1 uM relative to control
[36] = target: Receptor-type tyrosine-protein kinase FLT3 (Homo sapiens) (UniProt P36888); test: Inhibition of FLT3 (unknown origin) at 1 uM relative to control
[37] = target: Cyclin-dependent kinase 19 (Homo sapiens) (UniProt Q9BWU1); test: Inhibition of CDK11 (unknown origin) at 1 uM relative to control
[38] = target: Fibroblast growth factor receptor 1 (Homo sapiens) (UniProt P11362); test: Inhibition of FGFR1 (unknown origin) at 1 uM relative to control
[39] = target: Cytoplasmic tyrosine-protein kinase BMX (Homo sapiens) (UniProt P51813); test: Inhibition of BMX (unknown origin) at 1 uM relative to control
[40] = target: Fibroblast growth factor receptor 2 (Homo sapiens) (UniProt P21802); test: Inhibition of FGFR2 (unknown origin) at 1 uM relative to control
[41] = test system: SW620; test: Inhibition of MAPK pathway in human SW620 cells expressing wild type B-RAF assessed as effect on ERK protein expression incubated for 1 to 4 hrs by immunoblotting analysis; assay type: cell-based; conditions: time 1-4 hrs
[42] = target: Ribosomal protein S6 kinase alpha-1 (Homo sapiens) (UniProt Q15418); test: Inhibition of RSK1 (unknown origin) at 1 uM relative to control
[43] = target: Serine/threonine-protein kinase VRK2 (Homo sapiens) (UniProt Q86Y07); test: Inhibition of VRK2 (unknown origin) at 1 uM relative to control
[44] = Homo sapiens, SW-620, 96 h, read-out: IC50

Row | SMILES | inhibition [1] [%] | inhibition [2] [%] | inhibition [3] [%] | inhibition [4] [%] | inhibition [5] [%] | inhibition [6] [%] | IC50 [15] [nM] | IC50 [16] [nM] | inhibition [17] [%] | inhibition [18] [%] | inhibition [19] [%] | inhibition [20] [%] | inhibition [21] [%] | inhibition [26] [%] | IC50 ([7]; sw-620) | IC50 [8] [nM] | Activity [9] | Activity [10] | inhibition [11] | inhibition [12] | further results
1 | CC(C)(C#N)c1cccc(C(=O)Nc2ccc(F)c(C(=O)c3c[nH]c4ncc(Cl)cc34)c2F)c1 | > 80 |  |  | > 80 | > 80 | > 80 | 56 | 48 | > 80 | > 80 | > 80 | > 80 | > 80 | > 80 |  | ~10000 | Active | Active | Active | Active | inhibition [22]: > 80%; inhibition [23]: > 80%; inhibition [24]: > 80%; inhibition [25]: > 80%; inhibition [27]: > 80%; inhibition [28]: > 80%; inhibition [29]: > 80%; inhibition [30]: > 80%; inhibition [31]: > 80%; inhibition [32]: > 80%; inhibition [33]: > 80%; inhibition [34]: > 80%; inhibition [35]: > 80%; inhibition [36]: > 80%; inhibition [37]: > 80%; inhibition [38]: > 80%; inhibition [39]: > 80%; inhibition [40]: > 80%; IC50 [7, 44]: 2810 nM; inhibition [41]: inactive
2 | CCCS(=O)(=O)Nc1ccc(F)c(C(=O)c2c[nH]c3ncc(Cl)cc23)c1F | > 80 |  | > 80 | > 80 | > 80 | > 80 |  |  |  |  |  |  |  |  |  |  |  |  |  |  | 
3 | Cc1ccc(NC(=O)c2cccc(C(C)(C)C#N)c2)cc1Nc1ccc2ncn(C)c(=O)c2c1 | > 80 | > 80 |  | > 80 |  | > 80 |  |  | > 80 | > 80 | > 80 | > 80 | > 80 | > 80 |  | 40 | Active | Active | Active | Active | inhibition [22]: > 80%; inhibition [42]: > 80%; inhibition [23]: > 80%; inhibition [24]: > 80%; inhibition [25]: > 80%; inhibition [27]: > 80%; inhibition [28]: > 80%; inhibition [29]: > 80%; inhibition [30]: > 80%; inhibition [31]: > 80%; inhibition [32]: > 80%; inhibition [33]: > 80%; inhibition [34]: > 80%; IC50 [7, 44]: 170 nM; inhibition [41]: inactive

More lines, main results first:

Row | inhibition [1] [%] | inhibition [2] [%] | inhibition [3] [%] | inhibition [4] [%] | inhibition [5] [%] | inhibition [6] [%] | IC50 [15] [nM] | IC50 [16] [nM] | inhibition [17] [%] | inhibition [18] [%] | inhibition [19] [%] | inhibition [20] [%] | inhibition [21] [%] | inhibition [26] [%] | SMILES | IC50 ([7]; sw-620) | IC50 [8] [nM] | Activity [9] | Activity [10] | inhibition [11] | inhibition [12] | further results
4 | > 80 | > 80 | > 80 | > 80 | > 80 | > 80 |  |  |  |  |  |  |  |  | CCCS(=O)(=O)Nc1ccc(F)c(C(=O)c2c[nH]c3ncc(-c4ccc(Cl)cc4)cc23)c1F [VEMURAFENIB] | Not Active | 90 | Active | inactive | Active | Active | inhibition [13]: inactive; inhibition [14]: inactive
5 | > 80 | > 80 |  |  | > 80 |  | 690 | 1410 |  |  |  |  |  | > 80 | CCN(C)S(=O)(=O)Nc1ccc(F)c(C(=O)c2c[nH]c3ncc(-c4ccc(Cl)cc4)cc23)c1F | Not Active | 560 | Active | inactive | Active | Active | inhibition [43]: > 80%
